Data set [1] concerns the target T1, MDR1 (ABCB1, P-glycoprotein) (Homo sapiens, UniProt P08183). Description: Permeability of the compound assessed as MDR1-mediated directional transport ratio by cell based assay. The settings on record: not told. In short, it runs like this: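 MDR1 directional transport ratio, calculated as (B to A)/(A to B). Average of three experiments.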
The target of data set [2] is T2, Neuropeptide S receptor (Homo sapiens, UniProt Q6W5P4).
T2 sequence (Q6W5P4 whole entry): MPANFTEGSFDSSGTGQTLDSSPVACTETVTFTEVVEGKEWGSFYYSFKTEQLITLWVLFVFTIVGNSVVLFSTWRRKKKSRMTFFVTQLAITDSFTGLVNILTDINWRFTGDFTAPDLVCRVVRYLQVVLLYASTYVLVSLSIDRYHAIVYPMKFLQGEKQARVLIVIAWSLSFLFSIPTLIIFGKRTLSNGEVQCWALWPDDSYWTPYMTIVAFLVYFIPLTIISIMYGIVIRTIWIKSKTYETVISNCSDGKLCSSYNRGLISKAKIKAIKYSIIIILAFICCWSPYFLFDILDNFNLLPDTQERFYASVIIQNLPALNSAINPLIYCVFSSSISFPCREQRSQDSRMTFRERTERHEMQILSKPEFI
In words: Antagonist activity at human recombinant NPS receptor expressed in CHOK1 cells assessed as inhibition of NPS-induced calcium mobilization by FLIPR assay. Format: functional, cell-based, CHO-K1. The essentials:
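Dual-sequence FLIPR Ca2+ mobilization in CHOK1 cells expressing recombinant NPSR, plated 24 h before the run. Fluo4AM dye loaded 1 h at 37 °C, 5% CO2. Cells incubated with titrated compound for 4 min, then an EC80 of human NPS added and read for another 4 min. Inhibition calculated against NPS-stimulated control wells. IC50 from 4-parameter logistic fits, averaged over at least two experiments.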
(In general: Calcium flux is commonly read through the fluorescence of an indicator in the cells.)

The target of data set [3] is T1, MDR1 (ABCB1, P-glycoprotein). In words: (§1) Permeability of the compound assessed as MDR1-passive permeability by cell based assay. The settings on record: not told; read-out: permeability. The essentials: (§2)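 Passive permeability expressed as Papp in 10^-6 cm/s.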
A short description of data set [4]: Protein binding in human plasma. The settings on record: read-out: PPB (converted).
A short description of data set [5]: Drug level in rat plasma at 30 mg/kg, ip after 0.5 hrs. In kind it is ADME, organism-based. On the set-up: dose 30 mg/kg, route intraperitoneal. The settings on record: read-out: Drug uptake. In short, it runs like this:
(§3)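 Rats dosed 30 mg/kg ip. Plasma, brain and CSF levels measured at 0.5 h and 2.0 h and reported in nM.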

Data set [6] has as its system Rattus norvegicus. In words: Ex vivo receptor occupancy in ip dosed rat brain dorsal endopiriform nucleus assessed inhibition of [125I]NPS binding after 30 mins. Format: functional, organism-based. In short, it runs like this: (§4)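 Compound given 30 mg/kg ip in 25% HPB cyclodextrin. Brain taken 30 min after dosing (n = 4 rats, 2–3 sections/rat). Tissue sections incubated with 0.5 nM 125I-hNPS for 30 min, with 2 µM unlabeled hNPS defining nonspecific binding. Mean percent occupancy in AON, DEN or SC relative to vehicle was plotted against plasma compound concentration, with IC50 from nonlinear regression.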

A short description of data set [7]: Drug level in rat cerebrospinal fluid at 30 mg/kg, ip after 0.5 hrs. Format: ADME, organism-based. The settings on record: read-out: Drug uptake. On the set-up: dose 30 mg/kg, route intraperitoneal. The essentials: as §3
Data set [8] concerns the target T3, Neuropeptide S receptor (Rattus norvegicus, UniProt P0C0L6).
T3 sequence (P0C0L6 whole entry): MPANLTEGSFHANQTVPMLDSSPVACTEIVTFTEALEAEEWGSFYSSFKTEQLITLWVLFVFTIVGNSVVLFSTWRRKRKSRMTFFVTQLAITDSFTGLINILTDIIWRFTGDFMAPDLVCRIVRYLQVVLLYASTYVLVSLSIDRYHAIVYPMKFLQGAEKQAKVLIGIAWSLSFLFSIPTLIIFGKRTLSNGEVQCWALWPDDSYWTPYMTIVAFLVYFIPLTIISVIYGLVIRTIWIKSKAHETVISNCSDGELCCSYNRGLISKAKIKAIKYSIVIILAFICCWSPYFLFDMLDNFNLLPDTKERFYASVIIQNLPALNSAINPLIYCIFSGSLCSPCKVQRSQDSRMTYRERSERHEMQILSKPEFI
Description: Displacement of [3H]quinolinone from rat NPS receptor. Background: In a radioligand displacement assay an active substance lowers the binding of a labelled ligand.

Data set [9] deals with ATP-dependent translocase ABCB1 (Homo sapiens, UniProt P08183). Described as §1. In short, it runs like this: as §2
ATP-dependent translocase ABCB1, sequence (P08183 whole entry): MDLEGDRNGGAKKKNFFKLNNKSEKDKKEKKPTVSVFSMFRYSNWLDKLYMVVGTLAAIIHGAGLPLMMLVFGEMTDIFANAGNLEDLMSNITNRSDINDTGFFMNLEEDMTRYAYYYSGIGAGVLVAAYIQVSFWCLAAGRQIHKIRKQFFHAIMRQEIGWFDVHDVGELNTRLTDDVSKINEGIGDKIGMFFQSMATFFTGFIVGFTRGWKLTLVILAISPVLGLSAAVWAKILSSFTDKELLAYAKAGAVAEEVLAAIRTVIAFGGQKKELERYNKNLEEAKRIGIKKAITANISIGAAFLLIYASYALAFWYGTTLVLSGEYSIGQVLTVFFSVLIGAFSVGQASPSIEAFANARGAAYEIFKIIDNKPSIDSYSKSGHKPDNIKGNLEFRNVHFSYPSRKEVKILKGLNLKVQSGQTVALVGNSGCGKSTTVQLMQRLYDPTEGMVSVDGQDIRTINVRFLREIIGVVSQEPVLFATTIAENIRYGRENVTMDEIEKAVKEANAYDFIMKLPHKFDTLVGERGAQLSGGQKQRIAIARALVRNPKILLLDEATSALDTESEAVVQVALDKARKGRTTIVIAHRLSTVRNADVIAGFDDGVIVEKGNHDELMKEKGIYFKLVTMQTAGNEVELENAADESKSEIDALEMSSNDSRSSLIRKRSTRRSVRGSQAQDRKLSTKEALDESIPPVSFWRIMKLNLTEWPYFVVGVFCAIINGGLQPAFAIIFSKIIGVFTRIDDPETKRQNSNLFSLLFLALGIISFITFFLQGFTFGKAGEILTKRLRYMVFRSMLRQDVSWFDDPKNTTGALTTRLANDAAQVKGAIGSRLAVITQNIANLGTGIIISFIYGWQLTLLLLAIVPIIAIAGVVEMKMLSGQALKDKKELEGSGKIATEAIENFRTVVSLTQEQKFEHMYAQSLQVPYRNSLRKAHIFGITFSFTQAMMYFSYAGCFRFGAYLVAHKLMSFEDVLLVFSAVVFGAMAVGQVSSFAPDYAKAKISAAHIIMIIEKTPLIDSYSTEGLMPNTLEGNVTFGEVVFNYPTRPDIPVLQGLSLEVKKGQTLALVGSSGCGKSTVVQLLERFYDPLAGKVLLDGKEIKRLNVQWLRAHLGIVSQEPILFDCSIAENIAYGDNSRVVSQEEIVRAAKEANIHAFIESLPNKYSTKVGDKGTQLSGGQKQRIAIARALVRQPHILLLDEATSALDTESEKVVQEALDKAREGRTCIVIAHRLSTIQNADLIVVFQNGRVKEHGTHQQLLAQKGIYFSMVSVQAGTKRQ
The next data set relates to Plasma. Description: Protein binding in human plasma. In kind it is ADME, cell-free.
The target of data set [10] is T3, Neuropeptide S receptor. In words: Displacement of [125I]NPS from NPS receptor in rat brain superior coliculus after 30 mins. Format: tissue-based. In short, it runs like this: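 Rat brain sections from vehicle-treated animals (25% HPB cyclodextrin/75% sterile water, ip), preincubated in vitro with titrated compound. Nonspecific binding from co-incubation with 2 µM unlabeled hNPS. 2–3 sections per concentration. Mean ± SEM.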

Data set [11] is described as follows: Drug level in rat brain at 30 mg/kg, ip after 0.5 hrs. Format: ADME, organism-based. On the set-up: dose 30 mg/kg, route intraperitoneal. The settings on record: read-out: Drug uptake. In short, it runs like this: as §3
Data set [12] concerns Rattus norvegicus. In words: Ex vivo receptor occupancy in ip dosed rat brain superior coliculus assessed inhibition of [125I]NPS binding after 30 mins. Format: functional, organism-based. In short, it runs like this: as §4
Data set [13] can be described thus: Drug level in rat cerebrospinal fluid at 30 mg/kg, ip after 2 hrs. In kind it is ADME, organism-based. On the set-up: dose 30 mg/kg, route intraperitoneal. The settings on record: read-out: Drug uptake. The essentials: as §3
The nature of data set [14]: Drug level in rat plasma at 30 mg/kg, ip after 2 hrs. Format: ADME, organism-based. The settings on record: read-out: Drug uptake. On the set-up: dose 30 mg/kg, route intraperitoneal. In short, it runs like this: as §3
Data set [15] has as its system Rattus norvegicus. Description: Ex vivo receptor occupancy in ip dosed rat brain anterior olfactory nucleus assessed inhibition of [125I]NPS binding after 30 mins. Format: functional, organism-based. In short, it runs like this:
as §4

A short description of data set [16]: Drug level in rat brain at 30 mg/kg, ip after 2 hrs. In kind it is ADME, organism-based. On the set-up: dose 30 mg/kg, route intraperitoneal. The settings on record: read-out: Drug uptake. In short, it runs like this:
as §3

Data set [17] deals with Rattus norvegicus. Description: Ex vivo receptor occupancy of NPS receptor in rat brain anterior olfactory nucleus at 30 mg/kg, ip after 30 mins. In kind it is functional, organism-based. On the set-up: dose 30 mg/kg. In short, it runs like this: as §4
In data set [18] the test system is Rattus norvegicus. Description: Ex vivo receptor occupancy of NPS receptor in rat brain superior coliculus at 30 mg/kg, ip after 30 mins. Further details: dose 30 mg/kg. In kind it is functional, organism-based. The essentials: as §4
The test system of data set [19] is Rattus norvegicus. Description: Ex vivo receptor occupancy of NPS receptor in rat brain dorsal endopiriform nucleus at 30 mg/kg, ip after 30 mins. In kind it is functional, organism-based. Further details: dose 30 mg/kg. In short, it runs like this:
as §4

The results in this text go back to ChEMBL document CHEMBL1208679, “Synthesis and evaluation of a new series of Neuropeptide S receptor antagonists” (Bioorg Med Chem Lett, 2010).

Structures are written as SMILES. The source made the active and inactive calls. The calls are words filed in the database; no cut-off is given here.

T1 sequence (P08183 whole entry): as above

One may read the efflux ratio as the permeability from basolateral to apical divided by that in the opposite direction, in the common usage. For orientation: IC50 means the concentration at which inhibition is half-maximal. Consider `CN1CCN(C2(CN(Cc3cc4ccccc4n(C)c3=O)C(=O)C3CCCCC3)CCCCC2)CC1`, for which the efflux ratio in data set [1] is 10.6. Further, the 50% inhibitory concentration (IC50) at Neuropeptide S receptor [2] worked out at 18 nM.
`CC(CCN1CCCC1)N(Cc1cc2ccccc2n(C)c1=O)C(=O)C1CCCCC1` (configuration not stated): on Neuropeptide S receptor [2], the IC50 amounted to 1580 nM.
Same read-out and setting: with `CC(CCN1CCOCC1)N(Cc1cc2ccccc2n(C)c1=O)C(=O)C1CCCCC1` (configuration not stated) the figure was 725 nM; with `Cn1c(=O)c(CN(C(=O)C2CCCCC2)C(C)(C)CCN2CCCC2)cc2ccccc21`, 326 nM.
On to `Cn1c(=O)c(CN(C(=O)C2CCCCC2)C(C)(C)CCN2CCCCC2)cc2ccccc21`, for which the efflux ratio in data set [1] came to 36. The IC50 at Neuropeptide S receptor [2] amounted to 31 nM. Also, the Papp in data set [3] worked out at 25 ×10⁻⁶ cm/s.
The matching figures for `Cn1c(=O)c(CN(C(=O)C2CCCCC2)C(C)(C)CCN2CCOCC2)cc2ccccc21`: 2, 144 nM and 23 ×10⁻⁶ cm/s.
Take `CCC(CC)(CCN1CCOCC1)N(Cc1cc2ccccc2n(C)c1=O)C(=O)C1CCCCC1`: the half-maximal inhibitory concentration (IC50) at Neuropeptide S receptor [2] amounted to 103 nM.
Turning to `Cn1c(=O)c(CN(C(=O)C2CCCCC2)C2(CCN3CCOCC3)CCCCC2)cc2ccccc21`, the IC50 on Neuropeptide S receptor [2] is 398 nM.
Take `CCC(C)(CCN1CCCCC1)N(Cc1cc2ccccc2n(C)c1=O)C(=O)C1CCCCC1` (racemic): the efflux ratio in [1] stood at 43. The IC50 on Neuropeptide S receptor [2] was 7 nM. Also, in data set [4], the fraction unbound is 0.11. Further, the Papp in [3] came to 28 ×10⁻⁶ cm/s.
Turning to `CCC(C)(CCN1CCC(F)CC1)N(Cc1cc2ccccc2n(C)c1=O)C(=O)C1CCCCC1` (racemic), in data set [1], the efflux ratio came out at 2.6. The IC50 on Neuropeptide S receptor [2] came to 14 nM. Further, the Papp in [3] was 33 ×10⁻⁶ cm/s.
As for `CCC(C)(CCN1CCC(F)(F)CC1)N(Cc1cc2ccccc2n(C)c1=O)C(=O)C1CCCCC1` (racemic), the efflux ratio in [1] was 1.1. For the same molecule, the 50% inhibitory concentration (IC50) on Neuropeptide S receptor [2] worked out at 22 nM. Also, the fraction unbound in data set [4] is 0.03. For the same molecule, the Papp in data set [3] is 25 ×10⁻⁶ cm/s.
Consider `CCC(C)(CCN1CCOCC1)N(Cc1cc2ccccc2n(C)c1=O)C(=O)C1CCCCC1` (racemic), for which, at Neuropeptide S receptor [2], the concentration for half-maximal inhibition (IC50) stood at 23 nM. In addition, in data set [3], the Papp amounted to 18 ×10⁻⁶ cm/s.
As usually defined, the EC50 is the concentration that produces a half-maximal response. A higher EC50 goes with lower potency in that assay. For the molecule `CCC(C)(CCN1CCOCC1)N(Cc1cc2ccccc2n(C)c1=O)C(=O)C1CCCCC1` (single isomer, unassigned; enantiomer 1) [listing 1 of 2 here], the concentration at 0.5 h in data set [5] is 4340 nM; in [7], 101 nM; in data set [11] it was 1690 nM. Also, the IC50 was 380 nM in the data set with Rattus norvegicus [6] (0.5 h); 10 nM on Neuropeptide S receptor [2]; 1.44 nM on Neuropeptide S receptor [10]; 130 nM with Rattus norvegicus [12] (0.5 h); 570 nM with Rattus norvegicus [15] (0.5 h). Also, a half-maximal effect on Neuropeptide S receptor [8] (EC50) was put at 1.3 nM. Further, the permeability in data set [9] is 36 ×10⁻⁶ cm/s. This molecule also gave a PPB in the data set on Plasma of 82%. The concentration at 2 h in [13] amounted to 45 nM; in [14] it was 2300 nM; in [16], 665 nM.
For `CCC(C)(CCN1CCOCC1)N(Cc1cc2ccccc2n(C)c1=O)C(=O)C1CCCCC1` (single isomer, unassigned; enantiomer 1) [listing 2 of 2 here], the Activity entry in the data set with Rattus norvegicus [6], in the data set with Rattus norvegicus [12] and in the data set on Rattus norvegicus [15] was “Dose-dependent effect” each time. Besides, the outcome in the data set on Rattus norvegicus [17], with Rattus norvegicus [18] and with Rattus norvegicus [19] was Active.
Consider `CCC(C)(CCN1CCOCC1)N(Cc1cc2ccccc2n(C)c1=O)C(=O)C1CCCCC1` (single isomer, unassigned; enantiomer 2), for which, at Neuropeptide S receptor [2], the IC50 worked out at 785 nM.
